The values below come from ChEMBL document CHEMBL2062467, “Design, synthesis, antimicrobial, anti-inflammatory and analgesic activity of novel isoxazolyl pyrimido[4,5-b]quinolines and isoxazolyl chromeno[2,3-d]pyrimidin-4-ones” (2012).

Values after ≈ are worked out from the molar mass of the structure shown.

The subject of one assay is Fusarium oxysporum. As to the kind of experiment: Antifungal activity against Fusarium oxysporum after 72 to 96 hrs by agar cup method. Format: functional.
Settings: not given
The method, boiled down: (§1)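 Agar cup assay on potato dextrose agar. Plates were spread with 0.5 mL of a one-week-old fungal spore suspension, and 6 mm cups were bored into the agar. Different concentrations of compound in acetone were added to the cups. Acetone and clotrimazole served as controls. Plates were held at room temperature for 72–96 h.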
On to `Cc1noc(/C=C/c2ccccc2)c1N1CN=C2Oc3c(Cl)cc(Cl)cc3C=C2C1=O`, for which the MIC was determined as 16 µg/mL (≈ 35.4 µM).

`Cc1ccc(/C=C/c2onc(C)c2-n2c(C)nc3nc4ccc(Cl)cc4cc3c2=O)cc1` displayed an MIC of 10 µg/mL (≈ 22.6 µM).

`Cc1ccc(/C=C/c2onc(C)c2-n2c(C)nc3nc4ccccc4cc3c2=O)cc1` came in with an MIC of 12 µg/mL (≈ 29.4 µM).

Take `Cc1ccc(/C=C/c2onc(C)c2N2CN=C3Oc4ccc(Cl)cc4C=C3C2=O)cc1`: the lowest concentration to inhibit growth (MIC) was 9 µg/mL (≈ 20.8 µM).

The test system of another assay is Rhizoctonia solani. As to the kind of experiment: Antifungal activity against Rhizoctonia solani after 72 to 96 hrs by agar cup method. In kind it is functional.
Settings: not given
A digest of the protocol:
as §1
Compound `Cc1noc(/C=C/c2ccccc2)c1N1CN=C2Oc3c(Cl)cc(Cl)cc3C=C2C1=O` registered an MIC of 15 µg/mL (≈ 33.2 µM).

With `Cc1ccc(/C=C/c2onc(C)c2-n2c(C)nc3nc4ccc(Cl)cc4cc3c2=O)cc1`, the MIC turned out to be 12 µg/mL (≈ 27.1 µM).

In turn, `Cc1ccc(/C=C/c2onc(C)c2-n2c(C)nc3nc4ccccc4cc3c2=O)cc1` returned an MIC of 14 µg/mL (≈ 34.3 µM).

In turn, `Cc1ccc(/C=C/c2onc(C)c2N2CN=C3Oc4ccc(Cl)cc4C=C3C2=O)cc1` gave an MIC of 11 µg/mL (≈ 25.5 µM).

In another assay the test system is Bacillus subtilis. The assay is described as follows: Antibacterial activity against Bacillus subtilis MTCC 441 after 24 hrs by broth dilution method. Format: functional. The conditions noted are these: MTCC 441, 24 h. A digest of the protocol:
(§2)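 Broth dilution MIC in autoclaved nutrient broth tubes. Test compound was dissolved in acetone, and 100 mg/mL (so in the source) was added to the first tube, then serially diluted across the tubes.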
(In general: Dilution methods test growth across graded concentrations, often in twofold steps.)
Turning to `Cc1noc(/C=C/c2ccccc2)c1N1CN=C2Oc3c(Cl)cc(Cl)cc3C=C2C1=O`, it took 15 µg/mL (≈ 33.2 µM) to inhibit growth (MIC).

In turn, `Cc1ccc(/C=C/c2onc(C)c2-n2c(C)nc3nc4ccc(Cl)cc4cc3c2=O)cc1` showed an MIC of 12 µg/mL (≈ 27.1 µM).

The compound `Cc1ccc(/C=C/c2onc(C)c2-n2c(C)nc3nc4ccccc4cc3c2=O)cc1` registered an MIC of 19 µg/mL (≈ 46.5 µM).

In turn, `Cc1ccc(/C=C/c2onc(C)c2N2CN=C3Oc4ccc(Cl)cc4C=C3C2=O)cc1` had an MIC of 14 µg/mL (≈ 32.4 µM).

A further assay relates to Pseudomonas aeruginosa. The assay is described as follows: Antibacterial activity against Pseudomonas aeruginosa MTCC 741 after 24 hrs by broth dilution method. Format: functional. The conditions noted are these: MTCC 741, 24 h. A digest of the protocol:
as §2
For `Cc1noc(/C=C/c2ccccc2)c1N1CN=C2Oc3c(Cl)cc(Cl)cc3C=C2C1=O`, the lowest concentration to inhibit growth (MIC) was 15 µg/mL (≈ 33.2 µM).

The compound `Cc1ccc(/C=C/c2onc(C)c2-n2c(C)nc3nc4ccc(Cl)cc4cc3c2=O)cc1` registered an MIC of 10 µg/mL (≈ 22.6 µM).

For the compound `Cc1ccc(/C=C/c2onc(C)c2-n2c(C)nc3nc4ccccc4cc3c2=O)cc1`, the MIC worked out at 23 µg/mL (≈ 56.3 µM).

On to `Cc1ccc(/C=C/c2onc(C)c2N2CN=C3Oc4ccc(Cl)cc4C=C3C2=O)cc1`, for which 11 µg/mL (≈ 25.5 µM) was the least that counted as inhibitory (MIC).

The test system of another assay is Klebsiella aerogenes. The assay is described as follows: Antibacterial activity against Klebsiella aerogenes MTCC 39 after 24 hrs by broth dilution method. In kind it is functional. As to conditions: MTCC 39, 24 h. A digest of the protocol:
as §2
For the compound `Cc1noc(/C=C/c2ccccc2)c1N1CN=C2Oc3c(Cl)cc(Cl)cc3C=C2C1=O`, it took 17 µg/mL (≈ 37.6 µM) to inhibit growth (MIC).

For `Cc1ccc(/C=C/c2onc(C)c2-n2c(C)nc3nc4ccc(Cl)cc4cc3c2=O)cc1`, the MIC worked out at 14 µg/mL (≈ 31.6 µM).

`Cc1ccc(/C=C/c2onc(C)c2-n2c(C)nc3nc4ccccc4cc3c2=O)cc1` displayed an MIC of 18 µg/mL (≈ 44.1 µM).

`Cc1ccc(/C=C/c2onc(C)c2N2CN=C3Oc4ccc(Cl)cc4C=C3C2=O)cc1` registered an MIC of 18 µg/mL (≈ 41.7 µM).

For a further assay, the system named is Colletotrichum truncatum. The assay is described as follows: Antifungal activity against Colletotrichum capsici after 72 to 96 hrs by agar cup method. Format: functional.
Settings: not given
The method, boiled down: as §1
`Cc1noc(/C=C/c2ccccc2)c1N1CN=C2Oc3c(Cl)cc(Cl)cc3C=C2C1=O` displayed an MIC of 16 µg/mL (≈ 35.4 µM).

Consider `Cc1ccc(/C=C/c2onc(C)c2-n2c(C)nc3nc4ccc(Cl)cc4cc3c2=O)cc1`, for which the MIC was determined as 14 µg/mL (≈ 31.6 µM).

Consider `Cc1ccc(/C=C/c2onc(C)c2-n2c(C)nc3nc4ccccc4cc3c2=O)cc1`, for which the MIC was 18 µg/mL (≈ 44.1 µM).

With `Cc1ccc(/C=C/c2onc(C)c2N2CN=C3Oc4ccc(Cl)cc4C=C3C2=O)cc1`, the MIC is 12 µg/mL (≈ 27.8 µM).

The test system of the next assay is Rattus norvegicus. The assay is described as follows: Analgesic activity in Albino rat assessed as reaction time at 10 mg/kg, po after 2 hrs by Hot plate test. Format: functional.
Settings: not given
A digest of the protocol: (§3)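 Hot plate test of central analgesia in rats, six per group, with a vehicle control group and an Indomethacin group (10 mg/kg po). Test compounds were given orally at 10 mg/kg. Reaction time was read at 0, 1 and 2 h. Values are the mean of six, ± S.E., also expressed as % increase over basal. Statistics used ANOVA/LSD; Dunnett's test vs control (P < 0.05).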
(Thermal pain tests record how soon the animal reacts.)
In the case of `Cc1noc(/C=C/c2ccccc2)c1N1CN=C2Oc3c(Cl)cc(Cl)cc3C=C2C1=O`, the Time is listed as 21.9 s.

In the case of `Cc1ccc(/C=C/c2onc(C)c2-n2c(C)nc3nc4ccc(Cl)cc4cc3c2=O)cc1`, the Time is 22.3 s.

For the compound `Cc1ccc(/C=C/c2onc(C)c2-n2c(C)nc3nc4ccccc4cc3c2=O)cc1`, the Time was found to be 21.1 s.

In the case of `Cc1ccc(/C=C/c2onc(C)c2N2CN=C3Oc4ccc(Cl)cc4C=C3C2=O)cc1`, the Time is given as 24.7 s.

The test system of the next assay is Staphylococcus aureus. The assay is described as follows: Antibacterial activity against Staphylococcus aureus MTCC 96 after 24 hrs by broth dilution method. Format: functional. As to conditions: MTCC 96, 24 h. The method, boiled down: as §2
Compound `Cc1noc(/C=C/c2ccccc2)c1N1CN=C2Oc3c(Cl)cc(Cl)cc3C=C2C1=O` gave an MIC of 16 µg/mL (≈ 35.4 µM).

`Cc1ccc(/C=C/c2onc(C)c2-n2c(C)nc3nc4ccc(Cl)cc4cc3c2=O)cc1`: the MIC is 10 µg/mL (≈ 22.6 µM).

For the compound `Cc1ccc(/C=C/c2onc(C)c2-n2c(C)nc3nc4ccccc4cc3c2=O)cc1`, the MIC stood at 25 µg/mL (≈ 61.2 µM).

In turn, `Cc1ccc(/C=C/c2onc(C)c2N2CN=C3Oc4ccc(Cl)cc4C=C3C2=O)cc1` yielded an MIC of 15 µg/mL (≈ 34.7 µM).

Another assay deals with Alternaria solani. As to the kind of experiment: Antifungal activity against Alternaria solani after 72 to 96 hrs by agar cup method. In kind it is functional.
Settings: not given
A digest of the protocol:
as §1
In turn, `Cc1noc(/C=C/c2ccccc2)c1N1CN=C2Oc3c(Cl)cc(Cl)cc3C=C2C1=O` showed an MIC of 14 µg/mL (≈ 31 µM).

Take `Cc1ccc(/C=C/c2onc(C)c2-n2c(C)nc3nc4ccc(Cl)cc4cc3c2=O)cc1`: the MIC came to 13 µg/mL (≈ 29.4 µM).

`Cc1ccc(/C=C/c2onc(C)c2-n2c(C)nc3nc4ccccc4cc3c2=O)cc1` registered an MIC of 10 µg/mL (≈ 24.5 µM).

In turn, `Cc1ccc(/C=C/c2onc(C)c2N2CN=C3Oc4ccc(Cl)cc4C=C3C2=O)cc1` had an MIC of 8 µg/mL (≈ 18.5 µM).

Tested on in another assay: not listed separately
The assay is described as follows: Antifungal activity against Verticillium dahliae after 72 to 96 hrs by agar cup method.
Settings: not given
In kind it is functional. The method, boiled down: as §1
As to `Cc1noc(/C=C/c2ccccc2)c1N1CN=C2Oc3c(Cl)cc(Cl)cc3C=C2C1=O`, it took 18 µg/mL (≈ 39.8 µM) to inhibit growth (MIC).

`Cc1ccc(/C=C/c2onc(C)c2-n2c(C)nc3nc4ccc(Cl)cc4cc3c2=O)cc1` yielded an MIC of 11 µg/mL (≈ 24.8 µM).

`Cc1ccc(/C=C/c2onc(C)c2-n2c(C)nc3nc4ccccc4cc3c2=O)cc1` yielded an MIC of 12 µg/mL (≈ 29.4 µM).

`Cc1ccc(/C=C/c2onc(C)c2N2CN=C3Oc4ccc(Cl)cc4C=C3C2=O)cc1`: the MIC stood at 10 µg/mL (≈ 23.2 µM).

For the next assay, the system named is Rattus norvegicus. The assay is described as follows: Analgesic activity in Albino rat assessed as reaction time at 10 mg/kg, po after 1 hr by Hot plate test. Format: functional.
Settings: not given
The method, boiled down:
as §3
For `Cc1noc(/C=C/c2ccccc2)c1N1CN=C2Oc3c(Cl)cc(Cl)cc3C=C2C1=O`, the Time was 28.3 s.

On to `Cc1ccc(/C=C/c2onc(C)c2-n2c(C)nc3nc4ccc(Cl)cc4cc3c2=O)cc1`, for which the Time was found to be 20.8 s.

In the case of `Cc1ccc(/C=C/c2onc(C)c2-n2c(C)nc3nc4ccccc4cc3c2=O)cc1`, the Time stood at 21.3 s.

As to `Cc1ccc(/C=C/c2onc(C)c2N2CN=C3Oc4ccc(Cl)cc4C=C3C2=O)cc1`, the Time is given as 19.1 s.

Another assay concerns Chromobacterium violaceum. The assay is described as follows: Antibacterial activity against Chromobacterium violaceum MTCC 2656 after 24 hrs by broth dilution method. Format: functional. The conditions noted are these: MTCC 2656, 24 h. The method, boiled down:
as §2
For `Cc1noc(/C=C/c2ccccc2)c1N1CN=C2Oc3c(Cl)cc(Cl)cc3C=C2C1=O`, the MIC was 16 µg/mL (≈ 35.4 µM).

In turn, `Cc1ccc(/C=C/c2onc(C)c2-n2c(C)nc3nc4ccc(Cl)cc4cc3c2=O)cc1` displayed an MIC of 12 µg/mL (≈ 27.1 µM).

Take `Cc1ccc(/C=C/c2onc(C)c2-n2c(C)nc3nc4ccccc4cc3c2=O)cc1`: 15 µg/mL (≈ 36.7 µM) was the least that counted as inhibitory (MIC).

In turn, `Cc1ccc(/C=C/c2onc(C)c2N2CN=C3Oc4ccc(Cl)cc4C=C3C2=O)cc1` returned an MIC of 18 µg/mL (≈ 41.7 µM).

A further assay has as its system Lysinibacillus sphaericus. As to the kind of experiment: Antibacterial activity against Bacillus sphaericus MTCC 511 after 24 hrs by broth dilution method. In kind it is functional. The conditions noted are these: MTCC 511, 24 h. A digest of the protocol:
as §2
Consider `Cc1noc(/C=C/c2ccccc2)c1N1CN=C2Oc3c(Cl)cc(Cl)cc3C=C2C1=O`, for which the MIC is 14 µg/mL (≈ 31 µM).

Compound `Cc1ccc(/C=C/c2onc(C)c2-n2c(C)nc3nc4ccc(Cl)cc4cc3c2=O)cc1` came in with an MIC of 11 µg/mL (≈ 24.8 µM).

In turn, `Cc1ccc(/C=C/c2onc(C)c2-n2c(C)nc3nc4ccccc4cc3c2=O)cc1` displayed an MIC of 23 µg/mL (≈ 56.3 µM).

`Cc1ccc(/C=C/c2onc(C)c2N2CN=C3Oc4ccc(Cl)cc4C=C3C2=O)cc1`: the MIC came out at 16 µg/mL (≈ 37 µM).

For a further assay, the system named is Pythium aphanidermatum. As to the kind of experiment: Antifungal activity against Pythium aphanidermatum after 72 to 96 hrs by agar cup method. Format: functional.
Settings: not given
The method, boiled down:
as §1
With `Cc1noc(/C=C/c2ccccc2)c1N1CN=C2Oc3c(Cl)cc(Cl)cc3C=C2C1=O`, the MIC was 22 µg/mL (≈ 48.6 µM).

Turning to `Cc1ccc(/C=C/c2onc(C)c2-n2c(C)nc3nc4ccc(Cl)cc4cc3c2=O)cc1`, 10 µg/mL (≈ 22.6 µM) was the least that counted as inhibitory (MIC).

The compound `Cc1ccc(/C=C/c2onc(C)c2-n2c(C)nc3nc4ccccc4cc3c2=O)cc1` registered an MIC of 15 µg/mL (≈ 36.7 µM).

Consider `Cc1ccc(/C=C/c2onc(C)c2N2CN=C3Oc4ccc(Cl)cc4C=C3C2=O)cc1`, for which it took 9 µg/mL (≈ 20.8 µM) to inhibit growth (MIC).

For orientation: MIC means the least concentration at which growth counts as inhibited. A lower MIC goes with greater potency.
